Assay [1] deals with EcIMPDH/WT (Escherichia coli, UniProt P0ADG7). Briefly: biochemical. In kind it is biochemical.
Assay [2] has as its target EcIMPDH/D243G (Escherichia coli, UniProt P0ADG7, D243G). Nature of the assay: biochemical. In kind it is biochemical.
Assay [3] has as its target AbIMPDH (Acinetobacter baumannii, UniProt D0CF46). Briefly: biochemical. In kind it is biochemical.
Assay [4] has as its system E. coli strains containing WT and mutant IMPDH. Nature of the assay: Growth of engineered E. coli strains with WT or mutant IMPDH. In kind it is cell-based, Escherichia coli. A digest of the protocol:
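E. coli strains carrying WT or mutant IMPDH (guaB) were precultured overnight to saturation in M9 + 1 mM IPTG + 2 g/L glucose. They were diluted 100-fold into M9 salts with 300 mg/L thiamine, 1 mM IPTG and the carbon source; for coumarate, 1 g/L with or without 5 mg/L guanosine (~18 μM). Triplicate cultures were read at OD600 in a plate reader, growth rates were curve-fitted, and standard deviation was taken over three biological replicates.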

EcIMPDH/D243G, sequence (P0ADG7 whole entry D243G): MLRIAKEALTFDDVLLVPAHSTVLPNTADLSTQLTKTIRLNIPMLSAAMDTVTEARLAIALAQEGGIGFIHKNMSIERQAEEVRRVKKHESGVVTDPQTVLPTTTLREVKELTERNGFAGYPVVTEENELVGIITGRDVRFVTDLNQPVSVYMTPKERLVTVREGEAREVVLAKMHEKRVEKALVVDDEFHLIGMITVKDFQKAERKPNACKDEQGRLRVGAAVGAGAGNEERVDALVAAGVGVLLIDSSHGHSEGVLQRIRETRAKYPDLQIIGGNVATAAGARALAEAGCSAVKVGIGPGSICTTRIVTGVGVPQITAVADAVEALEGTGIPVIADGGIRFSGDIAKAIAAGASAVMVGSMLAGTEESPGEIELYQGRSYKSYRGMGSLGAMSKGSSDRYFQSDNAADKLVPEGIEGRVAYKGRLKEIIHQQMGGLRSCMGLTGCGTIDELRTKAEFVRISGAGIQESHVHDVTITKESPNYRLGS
EcIMPDH/WT, sequence (P0ADG7 whole entry): as the sequence (P0ADG7 whole entry D243G) above, with G243D counted along it

With `NC(=O)c1ccc[n+]([C@@H]2O[C@H](COP(=O)([O-])OP(=O)(O)OC[C@H]3O[C@@H](n4cnc5c(N)ncnc54)[C@H](O)[C@@H]3O)[C@@H](O)[C@H]2O)c1` [NAD], the “Kii(NAD)” value was 4300 ± 530 µM in assay [1] (EcIMPDH/WT, substrate inhibition by NAD, fixed 1.2 mM IMP); 3500 ± 690 µM in assay [2] (EcIMPDH/D243G, substrate inhibition by NAD, fixed 1.2 mM IMP); 10600 ± 1100 µM in assay [3] (AbIMPDH, substrate inhibition by NAD, fixed 1.2 mM IMP). Besides, the Km in assay [1] (read-out: Km(NAD), EcIMPDH/WT, fixed 1.2 mM IMP, 50 nM enzyme) was found to be 210 ± 20 µM; in assay [2] (read-out: Km(NAD), EcIMPDH/D243G, fixed 1.2 mM IMP, 50 nM enzyme) it was 210 ± 40 µM; in assay [3] (read-out: Km(NAD), AbIMPDH, fixed 1.2 mM IMP, 50 nM enzyme), 208 ± 17 µM.

Turning to `Nc1nc2c(ncn2[C@@H]2O[C@H](CO)[C@@H](O)[C@H]2O)c(=O)[nH]1` [guanosine], the “Effect of added guanosine on inhibition by 4-hydroxybenzaldehyde” value in assay [4] (strain JME129 (wild-type guaB), growth with glucose (Figure S6)) is on record as “relieved inhibition”. Further, in assay [4] (strain with wild-type IMPDH, 1 g/L coumarate, 5 mg/L guanosine), the “Effect of added guanosine on growth with coumarate” value is given as “increased growth with coumarate”.

`O=Cc1ccc(O)cc1` [4-hydroxybenzaldehyde]: the Ki in assay [1] (Ki,app(4HB), EcIMPDH/WT, 20 nM enzyme, 12 μM IMP, 500 μM NAD+, pH 7.0) came out at 320 ± 30 µM; in assay [2] (Ki,app(4HB), EcIMPDH/D243G, 20 nM enzyme, 12 μM IMP, 500 μM NAD+, pH 7.0), 1250 ± 50 µM; in assay [3], 720 ± 30 µM. Besides, the “Inhibition mechanism with respect to IMP” value in assay [1] (wild type EcIMPDH) and in assay [2] (D243G EcIMPDH) was “uncompetitive inhibitor” throughout. Moreover, the “Inhibition mechanism with respect to NAD+” value in assay [1] (wild type EcIMPDH) and in assay [2] (D243G EcIMPDH) was “noncompetitive (mixed) inhibitor” in each case.

For the origin of these results see publication PMC6904512 (Molecular microbiology, 2019).
